In brackets after ≈: the same amount, converted by molar mass.
Columns and labels:
Assay type in all cases: functional
Pseudomonas aeruginosa [1] = experiment: Antibacterial activity against Pseudomonas aeruginosa ATCC 27853 assessed as time required for reduction of bacterial load to 3 log CFU/ml at 2 mg/ml up to 48 hrs by time-kill assay
Pseudomonas aeruginosa [2] = experiment: Antibacterial activity against Pseudomonas aeruginosa PA899 by broth dilution method
In short: (§1)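 Broth microdilution MIC per CLSI reference method; twofold serial dilutions in cation-adjusted Mueller-Hinton broth. […] Endpoint read by OD600 and confirmed visually.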

Staphylococcus aureus = experiment: Antibacterial activity against methicillin-sensitive Staphylococcus aureus by broth dilution method
Pseudomonas aeruginosa [3] = experiment: Antibacterial activity against Pseudomonas aeruginosa PA5043 by broth dilution method; in short: as §1
Pseudomonas aeruginosa [4] = experiment: Antibacterial activity against Pseudomonas aeruginosa ATCC 27853 assessed as inhibition of biofilm formation by microtiter plate reader assay
Pseudomonas aeruginosa [5] = experiment: Antibacterial activity against Pseudomonas aeruginosa PA1054 by broth dilution method; in short: as §1
Pseudomonas aeruginosa [6] = experiment: Antibacterial activity against Pseudomonas aeruginosa PA5043 assessed as time required for reduction of bacterial load to 3 log CFU/ml at 0.2 mg/ml up to 48 hrs by time-kill assay
In short: (§2)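 Overnight cultures were diluted and grown at 37°C to OD600 ≈0.3, then set at 5 × 10^5–1 × 10^6 CFU/ml in 10 ml CAMHB. Drug was added at 0.2, 0.6 or 2.0 mg/ml, and cultures were shaken at 37°C. Samples taken at 0, 0.5, 1, 2, 4, 8 and 24 h were washed twice in CAMHB, diluted in saline and plated on Mueller-Hinton agar. Plates were incubated up to 48 h before colony counting.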

Pseudomonas aeruginosa [7] = experiment: Antibacterial activity against Pseudomonas aeruginosa PA881 by broth dilution method; in short: as §1
Pseudomonas aeruginosa [8] = experiment: Antibacterial activity against Pseudomonas aeruginosa PA1022 by broth dilution method
Pseudomonas aeruginosa [9] = experiment: Antibacterial activity against Pseudomonas aeruginosa PA1022 assessed as time required for reduction of bacterial load to 3 log CFU/ml at 2 mg/ml up to 48 hrs by time-kill assay; in short: as §2
Pseudomonas aeruginosa [10] = experiment: Antibacterial activity against Pseudomonas aeruginosa PA1042 by broth dilution method; in short: as §1
Pseudomonas aeruginosa [11] = experiment: Antibacterial activity against Pseudomonas aeruginosa PA1054 assessed as time required for reduction of bacterial load to 3 log CFU/ml at 0.6 mg/ml up to 48 hrs by time-kill assay; in short: as §2
Pseudomonas aeruginosa [12] = experiment: Antibacterial activity against Pseudomonas aeruginosa PA5043 assessed as time required for reduction of bacterial load to 3 log CFU/ml at 0.6 mg/ml up to 48 hrs by time-kill assay; in short: as §2
Pseudomonas aeruginosa [13] = experiment: Antibacterial activity against Pseudomonas aeruginosa PA876 by broth dilution method; in short: as §1
Pseudomonas aeruginosa [14] = experiment: Antibacterial activity against Pseudomonas aeruginosa PA1042 assessed as time required for reduction of bacterial load to 3 log CFU/ml at 0.6 mg/ml up to 48 hrs by time-kill assay; in short: as §2
Pseudomonas aeruginosa [15] = experiment: Antibacterial activity against Pseudomonas aeruginosa PA1042 assessed as inhibition of biofilm formation by microtiter plate reader assay
In short: (§3)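 Biofilms of cystic fibrosis P. aeruginosa isolates were grown and tested by a previously described method. The endpoint was the biofilm inhibitory concentration, the drug level that prevents biofilm cell growth, compared against planktonic broth-microdilution MICs.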

Pseudomonas aeruginosa [16] = experiment: Antibacterial activity against Pseudomonas aeruginosa PA880 assessed as time required for reduction of bacterial load to 3 log CFU/ml at 0.2 mg/ml up to 48 hrs by time-kill assay; in short: as §2
Pseudomonas aeruginosa [17] = experiment: Antibacterial activity against Pseudomonas aeruginosa PA880 assessed as time required for reduction of bacterial load to 3 log CFU/ml at 2 mg/ml up to 48 hrs by time-kill assay; in short: as §2
Pseudomonas aeruginosa [18] = experiment: Antibacterial activity against Pseudomonas aeruginosa PA1054 assessed as time required for reduction of bacterial load to 3 log CFU/ml at 2 mg/ml up to 48 hrs by time-kill assay; in short: as §2
Pseudomonas aeruginosa [19] = experiment: Antibacterial activity against Pseudomonas aeruginosa PA5043 assessed as time required for reduction of bacterial load to 3 log CFU/ml at 2 mg/ml up to 48 hrs by time-kill assay; in short: as §2
Pseudomonas aeruginosa [20] = experiment: Antibacterial activity against Pseudomonas aeruginosa PA880 by broth dilution method; in short: as §1
Pseudomonas aeruginosa [21] = experiment: Antibacterial activity against Pseudomonas aeruginosa PA1022 assessed as time required for reduction of bacterial load to 3 log CFU/ml at 0.2 mg/ml up to 48 hrs by time-kill assay; in short: as §2
Pseudomonas aeruginosa [22] = experiment: Antibacterial activity against Pseudomonas aeruginosa PA876 assessed as time required for reduction of bacterial load to 3 log CFU/ml at 2 mg/ml up to 48 hrs by time-kill assay; in short: as §2
Pseudomonas aeruginosa [23] = experiment: Antibacterial activity against Pseudomonas aeruginosa PA1054 assessed as inhibition of biofilm formation by microtiter plate reader assay; details: for MIC: Pseudomonas aeruginosa, PA1054; in short: as §3
Pseudomonas aeruginosa [24] = experiment: Antibacterial activity against Pseudomonas aeruginosa ATCC 27853 by broth dilution method; in short: as §1
Pseudomonas aeruginosa [25] = experiment: Antibacterial activity against Pseudomonas aeruginosa PA899 assessed as time required for reduction of bacterial load to 3 log CFU/ml at 2 mg/ml up to 48 hrs by time-kill assay; in short: as §2
Pseudomonas aeruginosa [26] = experiment: Antibacterial activity against Pseudomonas aeruginosa by broth dilution method; in short: as §1
Pseudomonas aeruginosa [27] = experiment: Antibacterial activity against Pseudomonas aeruginosa PA861 assessed as time required for reduction of bacterial load to 3 log CFU/ml at 2 mg/ml up to 48 hrs by time-kill assay; in short: as §2
Pseudomonas aeruginosa [28] = experiment: Antibacterial activity against Pseudomonas aeruginosa PA5063 assessed as inhibition of biofilm formation by microtiter plate reader assay; in short: as §3
Burkholderia cepacia = experiment: Antibacterial activity against Burkholderia cepacia clinical isolates by broth dilution method
Pseudomonas aeruginosa [29] = experiment: Antibacterial activity against Pseudomonas aeruginosa PAM1032 overexpressing multidrug efflux pump MexAB-OprM by broth dilution method

Compound	Time (Pseudomonas aeruginosa [1])	MIC (Pseudomonas aeruginosa [2]) [µg/mL]	MIC50 (Staphylococcus aureus) [µg/mL]	MIC90 (Staphylococcus aureus) [µg/mL]	BBC (Pseudomonas aeruginosa [4]) [µg/mL]	MIC (Pseudomonas aeruginosa [5]) [µg/mL]	Time (Pseudomonas aeruginosa [6])	MIC50 (Pseudomonas aeruginosa [7]) [µg/mL]	Time (Pseudomonas aeruginosa [9])	Time (Pseudomonas aeruginosa [11])	Time (Pseudomonas aeruginosa [12])	MIC90 (Pseudomonas aeruginosa [13]) [µg/mL]	Time (Pseudomonas aeruginosa [14])	BBC (Pseudomonas aeruginosa [15]) [µg/mL]	Time (Pseudomonas aeruginosa [16])	Time (Pseudomonas aeruginosa [17])	Time (Pseudomonas aeruginosa [18])	Time (Pseudomonas aeruginosa [19])	Time (Pseudomonas aeruginosa [21])	Time (Pseudomonas aeruginosa [22])	other results
C[C@H]1[C@H](NC(=O)/C(=N\OC(C)(C)C(=O)O)c2csc(N)n2)C(=O)N1S(=O)(=O)O [AZTREONAM]	24 h	8 (≈ 18.4 µM)	> 128	> 128	>256	8 (≈ 18.4 µM)	8 h	2 (≈ 4.59 µM)	24 h	24 h	2 h	> 128	4 h	>8	4 h	4 h	24 h	2 h	>24 h	>24 h	MIC (Pseudomonas aeruginosa [3]): 1 µg/mL (≈ 2.3 µM); MIC (Pseudomonas aeruginosa [8]): 16 µg/mL (≈ 36.7 µM); MIC (Pseudomonas aeruginosa [10]): 0.5 µg/mL (≈ 1.15 µM); MIC (Pseudomonas aeruginosa [20]): 0.5 µg/mL (≈ 1.15 µM); BBC (Pseudomonas aeruginosa [23]): >64 µg/mL; MIC (Pseudomonas aeruginosa [23]): 4 µg/mL (≈ 9.19 µM); MIC (Pseudomonas aeruginosa [24]): 4 µg/mL (≈ 9.19 µM); Time (Pseudomonas aeruginosa [25]): 24 h; MIC50 (Pseudomonas aeruginosa [26]): 4 µg/mL (≈ 9.19 µM); MIC90 (Pseudomonas aeruginosa [26]): 128 µg/mL (≈ 294 µM); Time (Pseudomonas aeruginosa [27]): 24 h; BBC (Pseudomonas aeruginosa [28]): >256 µg/mL
C[C@H]1COc2c(N3CCN(C)CC3)c(F)cc3c(=O)c(C(=O)O)cn1c23.C[C@H]1COc2c(N3CCN(C)CC3)c(F)cc3c(=O)c(C(=O)O)cn1c23.O [LEVOFLOXACIN]	<=0.5 hr	0.5	0.125	0.25	2	0.5	<=0.5 hr	4	<=0.5 hr	<=0.5 hr	<=0.5 hr	8	<=0.5 hr	1	<=0.5 hr	<=0.5 hr	<=0.5 hr	<=0.5 hr	<=0.5 hr	<=0.5 hr	MIC50 (Burkholderia cepacia): 4 µg/mL; MIC90 (Burkholderia cepacia): 32 µg/mL; BBC (Pseudomonas aeruginosa [23]): 1 µg/mL; Time (Pseudomonas aeruginosa [25]): <=0.5 hr; MIC50 (Pseudomonas aeruginosa [26]): 2 µg/mL; MIC90 (Pseudomonas aeruginosa [26]): 8 µg/mL; Time (Pseudomonas aeruginosa [27]): <=0.5 hr; BBC (Pseudomonas aeruginosa [28]): 1 µg/mL
NC[C@H]1O[C@H](O[C@H]2[C@H](O)[C@@H](O[C@H]3O[C@H](CO)[C@@H](O)[C@H](N)[C@H]3O)[C@H](N)C[C@@H]2N)[C@H](N)C[C@@H]1O [TOBRAMYCIN]	<=0.5 hr	0.25 (≈ 0.535 µM)	0.125 (≈ 0.267 µM)	32 (≈ 68.4 µM)	1	0.25 (≈ 0.535 µM)	2 h	2 (≈ 4.28 µM)	4 h	<=0.5 hr	1 h	32 (≈ 68.4 µM)	1 h	1	<=0.5 hr	<=0.5 hr	<=0.5 hr	1 h	4 h	4 h	MIC50 (Burkholderia cepacia): > 32 µg/mL; MIC90 (Burkholderia cepacia): > 32 µg/mL; MIC (Pseudomonas aeruginosa [3]): 8 µg/mL (≈ 17.1 µM); MIC (Pseudomonas aeruginosa [8]): > 32 µg/mL; MIC (Pseudomonas aeruginosa [10]): 0.5 µg/mL (≈ 1.07 µM); MIC (Pseudomonas aeruginosa [29]): 0.25 µg/mL (≈ 0.535 µM); MIC (Pseudomonas aeruginosa [20]): 1 µg/mL (≈ 2.14 µM); BBC (Pseudomonas aeruginosa [23]): 1 µg/mL; MIC (Pseudomonas aeruginosa [23]): 1 µg/mL (≈ 2.14 µM); MIC (Pseudomonas aeruginosa [24]): 0.25 µg/mL (≈ 0.535 µM); Time (Pseudomonas aeruginosa [25]): <=0.5 hr; MIC50 (Pseudomonas aeruginosa [26]): 2 µg/mL (≈ 4.28 µM); MIC90 (Pseudomonas aeruginosa [26]): > 32 µg/mL; Time (Pseudomonas aeruginosa [27]): 4 h; BBC (Pseudomonas aeruginosa [28]): 2 µg/mL

From ChEMBL document CHEMBL1212734, “In vitro pharmacodynamics of levofloxacin and other aerosolized antibiotics under multiple conditions relevant to chronic pulmonary infection in cystic fibrosis” (2010)
